From ChEMBL document CHEMBL1250434, “A novel achiral seco-cyclopropylpyrido[e]indolone (CPyI) analog of CC-1065 and the duocarmycins: synthesis, DNA interactions, in vivo anticancer and anti-parasitic evaluation” (Bioorg Med Chem, 2010) come the findings set out here.

Data set [1] is described as follows: Cytotoxicity against mouse B16F0 cells after 3 days by MTT assay. The format is functional, cell-based. The following applies: B16F0, 72 h. In short, it runs like this: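 Murine tumour cells under continuous drug exposure for 3 days. Growth inhibition measured by MTT assay. IC50 is the concentration inhibiting growth by 50%.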
(In general: Formazan colour is commonly taken as a measure of viable cells.)

The next data set concerns SNB-75. Kind of data set: Cytotoxicity against human SNB75 cells after 48 hrs by sulforhodamine B assay. The conditions noted are these: SNB-75, 48 h, read-out: pLC50 (the source's name) (converted). In kind it is functional. The procedure, abridged:
(§1)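 NCI human cancer cell line panel. Continuous 48 h drug exposure, viability by sulforhodamine B. GI50, TGI and LC50 derived from dose–response curves.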
For orientation: Sulforhodamine B stains cellular protein and so reports cell mass.

The subject of data set [2] is Mus musculus. Kind of data set: Systemic toxicity in mouse B16F0 cells xenografted C57/BL/6J mouse assessed as reduction of body weight at 10 mg/kg, ip administered on day 1, 5, and 9 measured after 21 days. In kind it is organism-based. More on the design: dose 10 mg/kg, route intraperitoneal. The following applies: in vivo, 504 h. In short, it runs like this:
(§2)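 Female C57/BL/6J mice, 5–7 weeks old, 8 per group, carrying sc B16-F0 flank tumours implanted day 0. Dosed 10 mg/kg ip in 1:2 PET/5% glucose on days 1, 5 and 9; vehicle-treated controls on the same schedule. Body weights recorded every other day.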

The subject of a further data set is Plasmodium falciparum. Kind of data set: Antimicrobial activity against Plasmodium falciparum infected in human erythrocytes assessed as growth inhibition. The format is functional, organism-based. The procedure, abridged:
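P. falciparum grown in human erythrocytes at 3–5% hematocrit in complete medium. In vitro growth assay at six concentrations, in triplicate, in three independent experiments.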

The subject of another data set is IGROV-1. Kind of data set: Cytotoxicity against human IGROV1 cells after 48 hrs by sulforhodamine B assay. In kind it is functional. The following applies: IGROV-1, 48 h, read-out: pLC50 (the source's name) (converted). In short, it runs like this:
as §1

The subject of the next data set is UO-31. Kind of data set: Cytotoxicity against human UO31 cells after 48 hrs by sulforhodamine B assay. In kind it is functional. The conditions noted are these: UO-31, 48 h, read-out: pLC50 (the source's name) (converted). In short, it runs like this: as §1
Another data set concerns Leishmania donovani. Kind of data set: Antimicrobial activity against promastigotes of Leishmania donovani assessed as inhibition of cell proliferation after 72 hrs by alamar blue assay. The format is functional, organism-based. In short, it runs like this:
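Promastigotes at 5 × 10^4 cells/well in DME-L medium with 10% heat-inactivated FBS, hemin, xanthine and penicillin-streptomycin. Exposed to 0.03 nM to 64 µM compound for 72 h at 26 °C. Alamar blue added, incubated 15 h, dye reduction read by fluorescence ex 530/em 590 nm.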
On the technique in general: The colour change of resazurin is a common sign of viable cells or microbes.

In another data set the test system is HOP-62. Kind of data set: Cytotoxicity against human HOP62 cells after 48 hrs by sulforhodamine B assay. The format is functional. The conditions noted are these: HOP-62, 48 h, read-out: pLC50 (the source's name) (converted). In short, it runs like this:
as §1

The test system of a further data set is M14. Kind of data set: Cytotoxicity against human M14 cells after 48 hrs by sulforhodamine B assay. In kind it is functional. The conditions noted are these: M14, 48 h, read-out: pLC50 (the source's name) (converted). In short, it runs like this: as §1
Data set [3] is described as follows: Antitumor activity against mouse B16F0 cells xenografted in C57/BL/6J mouse assessed as […] at 10 mg/kg, ip administered on day 1, 5, and 9 measured after 16 days. The format is functional. The conditions noted are these: route intraperitoneal. The procedure, abridged: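 Female C57/BL/6J mice, 5–7 weeks old, 8 per group. Given 200,000 cultured B16-F0 cells (PBS-washed, not mouse-passaged) sc in the left flank on day 0. Dosed 10 mg/kg ip in 1:2 PET/5% glucose on days 1, 5 and 9; controls received vehicle. Tumours measured by caliper about every other day. Volume = length × width². Measurements stopped when 50% of the group had died.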

The subject of another data set is OVCAR-3. Kind of data set: Cytotoxicity against human OVCAR-3 cells after 48 hrs by sulforhodamine B assay. The following applies: OVCAR-3, 48 h, read-out: pLC50 (the source's name) (converted). The format is functional. The procedure, abridged:
as §1

Data set [4] relates to Mus musculus. Kind of data set: Toxicity in mouse B16F0 cells xenografted C57/BL/6J mouse assessed as reduction of body weight at 10 mg/kg, ip administered on day 1, 5, and 9 measured after 21 days. The format is organism-based. Further details: dose 10 mg/kg, route intraperitoneal. The following applies: in vivo, 504 h. In short, it runs like this:
as §2

Another data set concerns OVCAR-8. Kind of data set: Cytotoxicity against human OVCAR8 cells after 48 hrs by sulforhodamine B assay. The format is functional. The conditions noted are these: OVCAR-8, 48 h, read-out: pLC50 (the source's name) (converted). The procedure, abridged:
as §1

A further data set deals with HCT-15. Kind of data set: Cytotoxicity against human HCT15 cells after 48 hrs by sulforhodamine B assay. In kind it is functional. The conditions noted are these: HCT-15, 48 h, read-out: pLC50 (the source's name) (converted). The procedure, abridged: as §1
A further data set concerns COLO 205. Kind of data set: Cytotoxicity against human COLO205 cells after 48 hrs by sulforhodamine B assay. The conditions noted are these: COLO 205, 48 h, read-out: pLC50 (the source's name) (converted). The format is functional. In short, it runs like this:
as §1

A further data set relates to SNB-19. Kind of data set: Cytotoxicity against human SNB19 cells after 48 hrs by sulforhodamine B assay. The format is functional. The conditions noted are these: SNB-19, 48 h, read-out: pLC50 (the source's name) (converted). In short, it runs like this:
as §1

In another data set the test system is UACC-62. Kind of data set: Cytotoxicity against human UACC62 cells after 48 hrs by sulforhodamine B assay. The following applies: UACC-62, 48 h, read-out: pLC50 (the source's name) (converted). In kind it is functional. In short, it runs like this: as §1
The next data set deals with KM12. Kind of data set: Cytotoxicity against human KM12 cells after 48 hrs by sulforhodamine B assay. The format is functional. The following applies: KM12, 48 h, read-out: pLC50 (the source's name) (converted). In short, it runs like this:
as §1

The subject of the next data set is SW-620. Kind of data set: Cytotoxicity against human SW620 cells after 48 hrs by sulforhodamine B assay. The format is functional. The conditions noted are these: SW-620, 48 h, read-out: pLC50 (the source's name) (converted). The procedure, abridged: as §1
A further data set deals with CCRF-CEM. Kind of data set: Cytotoxicity against human CCRF-CEM cells after 48 hrs by sulforhodamine B assay. The format is functional. The conditions noted are these: read-out: pLC50 (the source's name) (converted). In short, it runs like this:
as §1

A further data set deals with EKVX. Kind of data set: Cytotoxicity against human EKVX cells after 48 hrs by sulforhodamine B assay. The format is functional. The following applies: read-out: pLC50 (the source's name) (converted). In short, it runs like this:
as §1

Another data set deals with HT-29. Kind of data set: Cytotoxicity against human HT-29 cells after 48 hrs by sulforhodamine B assay. In kind it is functional. The following applies: HT-29, 48 h, read-out: pLC50 (the source's name) (converted). In short, it runs like this: as §1
The subject of a further data set is HOP-92. Kind of data set: Cytotoxicity against human HOP92 cells after 48 hrs by sulforhodamine B assay. In kind it is functional. The following applies: HOP-92, 48 h, read-out: pLC50 (the source's name) (converted). The procedure, abridged:
as §1

The next data set relates to SK-MEL-28. Kind of data set: Cytotoxicity against human SK-MEL-28 cells after 48 hrs by sulforhodamine B assay. In kind it is functional. The conditions noted are these: SK-MEL-28, 48 h, read-out: pLC50 (the source's name) (converted). The procedure, abridged:
as §1

pIC50: −log10 of the molar value.

With `COc1cc2cc(C(=O)Nc3cc(O)c4ncc(C)cc4c3CCCl)[nH]c2c(OC)c1OC`, the values for the negative-log IC50 (pIC50) (in data set [1]; in the data set on Plasmodium falciparum; in the data set with Leishmania donovani) were 8.64, 8.74 and 6.47, respectively. Also, the CC50 with SNB-75 is 11.5 nM; in the data set on IGROV-1 it was above 100000 nM; in the data set with UO-31 it was above 100000 nM; in the data set with HOP-62, below 10 nM; with M14, below 10 nM; with OVCAR-3, 2630 nM. Besides, the CC50 with OVCAR-8 is 275 nM; in the data set on HCT-15 it was above 100000 nM; in the data set with COLO 205 it was above 100000 nM; in the data set with SNB-19 it was 100000 nM; with UACC-62, below 10 nM; in the data set on KM12, 191 nM. For the same molecule, the CC50 in the data set with SW-620 was above 100000 nM; in the data set on CCRF-CEM, above 100000 nM; with EKVX, 3020 nM; with HT-29, above 100000 nM; in the data set with HOP-92, 28200 nM; in the data set on SK-MEL-28, above 100000 nM. Besides, the Activity entry was “Toxic” in the data set on Mus musculus [2], 1700 mm3 in [3] and “Non-toxic” in the data set on Mus musculus [4].
